Most compounds without a hit are left out; they make up all but 1.9% or so of the library.
MT stabilizer: stabilizes microtubules in HeLa cells; 0.83% of 200,000 active; HeLa tubulin immunostaining HCS, 24 h; share of cells brighter than vehicle mean+2SD; AID 2205; % tubulin-high responders, % at 10 µM;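 active = plate Z-score above 3 for both tubulin-high and condensed-nucleus cell shares, with cell loss under 80%, at 10 µM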;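 also: anti alpha tubulin signal scored within the nucleus-defined area of each cell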
bCat nuc transl: alters nuclear translocation of beta-catenin in HeLa cells | immunofluorescence imaging | 0.3% of 190,000 active | nuclear translocation activity, % at 5 µM;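 active = nuclear translocation activity above 50% at 5 µM, with a well cell count of 50 or more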;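 also: per-cell ratio of nuclear to cytoplasmic median beta-catenin stain intensity; plate controls were DMSO negative control for no effect and GSK-3 inhibitor IX positive control for full effect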
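assay system = human HeLa cells, endogenous beta-catenin | times = compound treatment 24 h, 37°C, 5% CO2 | detection = Anti-beta-catenin immunofluorescence on PFA-fixed, Triton-permeabilized cells, DAPI nuclei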
ROMK mod: modulators of human ROMK potassium channel | P48048 | Tet-inducible ROMK, thallium flux fluorescence; actives lie on both sides | B-score at 10 µM | 2% of 130,000 active;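 active = signal ratio slope over the read window, or its plate-corrected B-score, at least 3 SD from the plate mean, either direction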;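 also: B-score of the F/F0 ratio slope over 7 to 12 s after thallium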
Target sequence (P48048 whole entry, looked up): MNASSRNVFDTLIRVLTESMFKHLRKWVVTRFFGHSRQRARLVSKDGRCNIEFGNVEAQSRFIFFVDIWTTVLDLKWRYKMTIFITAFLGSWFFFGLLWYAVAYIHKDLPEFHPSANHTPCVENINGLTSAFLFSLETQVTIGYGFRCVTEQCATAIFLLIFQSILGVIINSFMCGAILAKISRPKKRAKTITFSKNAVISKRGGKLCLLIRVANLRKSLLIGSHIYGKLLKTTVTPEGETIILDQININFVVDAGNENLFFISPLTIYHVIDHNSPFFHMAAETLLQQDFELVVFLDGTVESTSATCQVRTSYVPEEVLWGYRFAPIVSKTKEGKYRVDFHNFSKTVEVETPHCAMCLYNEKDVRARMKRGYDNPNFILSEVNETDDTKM
Active calls of the source: *; · = no result given.

SMILES | MT stabilizer | bCat nuc transl | ROMK mod
Cn1cccc1/C=C1\C(=O)NC(=O)N(Cc2ccccc2Cl)C1=O | 4 | 46 | 0.12
CC(=O)OC(C)(C)/C=C/C(=O)[C@](C)(O)[C@H]1[C@H](O)C[C@@]2(C)[C@@H]3CC=C4[C@H](C[C@H](O)C(=O)C4(C)C)[C@]3(C)C(=O)C[C@]12C | 40* | · | 4.7*
CCOC(=O)c1nc2ccccc2c(=O)n1-c1ccc(C)cc1 | 2 | -2 | 0.41
Cc1ccc(/C=C2\C(=O)NC(=S)N(c3ccc(F)cc3)C2=O)s1 | 7 | -1 | 1.3
COC(=O)C1=Nc2ccccc2/C1=C\c1c(O)n(-c2ccc(Br)cc2)c(=O)[nH]c1=O | 5 | -7 | 0.68
O=C(c1cc2c(s1)-c1ccccc1OC2)N1CCC2(CC1)OCCO2 | 54* | 14 | 0.72
COc1ccccc1-n1c(O)c(/C=N/NC(=S)Nc2ccccc2)c(=O)[nH]c1=S | · | 1 | ·
CN(C)C(=O)Oc1ccc(Br)c2ccccc12 | 3 | -1 | ·
CCOC(=O)c1nc2ccccc2c(=O)n1-c1cccc(C)c1 | 3 | -1 | 1.1*
O=C(N/N=C/c1c(O)n(-c2cccc3ccccc23)c(=O)[nH]c1=O)c1ccncc1 | · | 1 | 0.39
Cc1ncc(CN2CCCC(C(=O)c3ccc(C(C)(C)C)cc3)C2)s1 (stereo unspecified) | 2 | 0 | -2.1
CCn1c(P(C)(=O)O)nc2cc(NC(=O)c3ccccc3F)ccc21 | 2 | 0 | 0.91
CC(Cc1cccs1)NCc1ccccc1 (stereo unspecified) | 5 | 1 | 0.0034
CCCCn1c(O)c(C(CC)=NC(C)c2ccccc2)c(=O)[nH]c1=O (stereo unspecified) | 47* | · | ·
COc1ccc(C(=O)c2nc3ccccc3n2C(C)C)cc1 | 4 | 2 | -0.28
O=C1CN=C(c2ccccc2)c2oc3ccc(Br)cc3c2N1 | 3 | -3 | 0.82
O=C1NC(=O)N(c2ccc3c(c2)OCO3)C(=O)/C1=C\c1ccc(-c2ccccc2C(=O)O)o1 | · | -5 | ·
CSc1ccc(C(=O)C2CCCN(CCCn3cccn3)C2)cc1 (stereo unspecified) | 4 | 2 | -0.34
COc1cccc(OC)c1C1=NCC(=O)Nc2c1oc1ccc(Br)cc21 | 14* | 1 | ·
O=C(CN1CC=C(c2ccccc2)CC1)Nc1cc(Cl)ccc1Cl | 2 | 2 | -0.51
O=C1NC(=O)N(c2ccc3c(c2)OCO3)C(=O)/C1=C/c1ccc(N2CCCCC2)o1 | 3 | -3 | -3.6*
Cc1cc2c(s1)NC(=O)CN=C2c1cccs1 | 3 | 0 | 0
COc1ccccc1Cn1c(SCC(=O)C(C)(C)C)nc2cc(C(=O)N3CCC4(CC3)OCCO4)ccc2c1=O | 2 | -1 | 0.27
Fc1ccccc1CCNCc1cccc(Cl)c1Cl | 2 | · | ·
COc1cccc(NP(=O)(Oc2ccc(Cl)cc2)Oc2ccc(Cl)cc2)c1 | 5 | 90* | 1.3
SMILES | MT stabilizer | bCat nuc transl | ROMK mod
C#CCN(C)C(C)Cc1ccccc1 (stereo unspecified) | 3 | 3 | ·
CCOc1ccc(-n2c(O)c(N=Nc3c(C)n(C)n(-c4ccccc4)c3=O)c(=O)[nH]c2=O)cc1 | · | -1 | ·
CN1C(=O)C(=Cc2ccc(N3CCCCC3)o2)C(=O)N(C)C1=S | 2 | -3 | -4.9*
Nc1cc(Cl)c2nonc2c1[N+](=O)[O-] | 3 | 5 | ·
O=C(c1cccn2c(=O)c3cc(Br)ccc3nc12)N1CCC2(CC1)OCCO2 | 4 | · | 0.13
Cc1nn(Cc2ccccc2)c(C)c1C(=O)OCC(=O)Nc1cc(S(C)(=O)=O)ccc1Cl | 2 | -2 | 0.54
CCn1c(O)c(C=NCCN2CCOCC2)c(=O)[nH]c1=S | · | 1 | ·
COc1ccc(-n2cnc3cc(C(=O)N4CCC5(CC4)OCCO5)ccc32)cc1 | 13* | 32 | 1.7
O=C(N/N=C/c1c(O)n(Cc2ccc(F)cc2)c(=O)[nH]c1=O)c1ccccc1O | 14* | 6 | ·
O=C1NC(=O)N(c2ccccc2)C(=O)/C1=C/c1coc2ccc(O)cc2c1=O | · | -1 | ·
CCCCn1c(O)c(C(CC)=Nc2ccc(OC)cc2OC)c(=O)[nH]c1=O | 29* | 1 | ·
CCn1nc(/C=C/c2ccccc2)nc2c(=O)n(C)c(=O)nc1-2 | 28* | -2 | ·
O=C(Nc1ccc(Cl)cc1)Nc1nccs1 | 46* | 44 | ·
Cc1ccc(/C=C2\C(=O)NC(=S)N(c3ccccc3F)C2=O)s1 | 33* | -3 | ·
O=C1NC(=O)N(c2ccc(Cl)cc2)C(=O)/C1=C/c1coc2ccc(O)cc2c1=O | · | -1 | -8*
Cc1ccc(Cn2cc(C=O)c(-c3ccc(C)cc3)n2)cc1 | 7 | -2 | -0.44
CCCCn1c(O)c(C(C)=NC(C)c2ccccc2)c(=O)[nH]c1=O (stereo unspecified) | 7 | 3 | ·
CCCOc1ccccc1C1SCC(=O)Nc2c1c(=O)[nH]n2C(C)CCC (stereo unspecified) | 4 | -3 | ·
CN(C)c1ccc(/C=C2/C(=N\O)C3CCN2CC3)cc1 | · | 1 | ·
CCCC1(CCC)C(=O)NC(=Nc2ccccc2)NC1=O | 4 | -2 | ·

Screens (PubChem)
